Assay results published in ChEMBL document CHEMBL5715947 (Blood Cancer J, 2011).
Activity calls are given as the source filed them. No cut-off for these calls is given here.

Tests used:
MV4-11 [1] = experiment: Antitumor activity against human MV4-11 cells harboring FLT-3 ITD mutant xenografted in BALB/c nude mouse assessed as decrease in phosphorylated STAT5 at Y694 residue at 150 mg/kg, po measured after 2 to 4 hrs by Western blot analysis; assay type: functional, organism-based; details: time 2-4 hrs
Outline: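 Mice bearing s.c. MV4-11 xenografts given a single oral dose of 150 mg/kg in methylcellulose/Tween vehicle. Tumours harvested at 2 and 4 h; lysates immunoblotted for phospho-STAT5 with actin as loading control.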

MV4-11 [2] = experiment: Induction of apoptosis in human MV4-11 cells harboring FLT3-ITD mutant assessed viable cells at 0.03 uM after 48 hrs by AnnexinV-FITC/Propidium iodide staining based flow cytometric analysis (reference value: 86.15 %); assay type: functional
[3] = Antiproliferative activity against relapsed human derived Acute myeloid leukemic cells assessed as reduction in cell viability incubated for 48 hr by CellTiter-Glo assay; assay type: functional, cell-based; details: Leukemia cell
Outline: (§1)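 Primary AML peripheral blood or bone marrow mononuclear cells thawed and expanded ex vivo; blasts counted between day 10 and 13, characterised by CD123 FACS and FLT3 genotyping. Blasts treated 48 h; proliferation IC50 read by CellTiter-Glo.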

MV4-11 [4] = experiment: Antitumor activity against human MV4-11 cells harboring FLT-3 ITD mutant xenografted in BALB/c nude mouse assessed as tumor growth inhibition at 100 mg/kg, po administered daily for 21 days relative to control; assay type: functional; details: MV4-11, 504 h, time 21 day, read-out: TGI
Outline: (§2)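 Female BALB/c nude mice implanted s.c. in right flank with 1 × 10^7 MV4-11 cells in serum-free medium mixed 1:1 with Matrigel. Randomised on day 11 at mean 146–150 mm3 (n=10/group); oral hydrochloride salt once daily for 21 days in 0.5% methylcellulose/0.1% Tween-80. Doses are free-base equivalents; caliper twice weekly; ANOVA with Dunnett's test.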

[5] = Antiproliferative activity against human derived M2 Fab type Acute myeloid leukemic cells assessed as reduction in cell viability incubated for 48 hr by CellTiter-Glo assay; assay type: functional, cell-based; details: Leukemia cell; outline: as §1
RS4-11 [6] = experiment: Induction of cell cycle arrest in human RS4-11 cells assessed increase in cell accumulation at G1 phase after 24 hrs by Propidium iodide staining based flow cytometric analysis; assay type: functional
Outline: (§3)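 Cells then fixed in ice-cold 70% ethanol, stained with 20 ng/ml propidium iodide, and cell-cycle phases measured by flow cytometry.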

MV4-11 [7] = experiment: Induction of apoptosis in human MV4-11 cells harboring FLT3-ITD mutant assessed late apoptotic cells at 0.03 uM after 48 hrs by AnnexinV-FITC/Propidium iodide staining based flow cytometric analysis (reference value: 1.56 %); assay type: functional
[8] = Antiproliferative activity against relapsed human derived M5b Fab type Acute myeloid leukemic cells harboring FLT3-ITD mutant assessed as reduction in cell viability incubated for 48 hr by CellTiter-Glo assay; assay type: functional, cell-based; details: Leukemia cell; outline: as §1
RS4-11 [9] = experiment: Antiproliferative activity against human RS4-11 cells assessed as reduction in cell viability incubated for 48 hr by CellTiter-Glo assay; assay type: functional, cell-based; details: RS4-11, 48 h
MV4-11 [10] = experiment: Induction of apoptosis in human MV4-11 cells harboring FLT3-ITD mutant assessed early apoptotic cells at […] after 72 hrs by AnnexinV-FITC/Propidium iodide staining based flow cytometric analysis (reference value: 7.34 %); assay type: functional; details: dose 0.15 µM
MOLM-13 [11] = experiment: Induction of cell cycle arrest in human MOLM-13 cells harboring FLT3-ITD mutant assessed decrease in cell accumulation at S phase after 24 hrs by Propidium iodide staining based flow cytometric analysis; assay type: functional; outline: as §3
MV4-11 [12] = experiment: Induction of apoptosis in human MV4-11 cells harboring FLT3-ITD mutant assessed late apoptotic cells at […] after 48 hrs by AnnexinV-FITC/Propidium iodide staining based flow cytometric analysis (reference value: 1.56 %); assay type: functional; details: dose 0.15 µM
MV4-11 [13] = experiment: Induction of apoptosis in human MV4-11 cells harboring FLT3-ITD mutant assessed increase in cleaved caspase-3/7 after 16 hrs by Caspase-Glo 3/7 assay; assay type: functional, cell-based
MV4-11 [14] = experiment: Induction of apoptosis in human MV4-11 cells harboring FLT3-ITD mutant assessed viable cells at […] after 48 hrs by AnnexinV-FITC/Propidium iodide staining based flow cytometric analysis (reference value: 86.15 %); assay type: functional; details: dose 0.15 µM
MV4-11 [15] = experiment: Induction of apoptosis in human MV4-11 cells harboring FLT3-ITD mutant assessed as increase in early apoptotic cells after 48 hrs by AnnexinV-FITC/Propidium iodide staining based flow cytometric analysis; assay type: functional, cell-based; details: dose 0.03-0.15 µM
MOLM-13 [16] = experiment: Antitumor activity against human MOLM-13 cells harboring FLT-3 ITD mutant xenografted in BALB/c nude mouse assessed as tumor growth inhibition at 50 mg/kg, po bid administered daily for 7 days relative to control; assay type: functional; details: MOLM-13, 168 h, time 7 day, read-out: TGI
Leukemia cell [17] = experiment: Induction of cell cycle arrest in human derived Acute myeloid leukemic cells assessed as increase in cell accumulation at G1 phase at 0.47 uM after 48 hrs by Propidium iodide staining based flow cytometric analysis
Leukemia cell [18] = experiment: (§4) Induction of apoptosis in human derived Acute myeloid leukemic cells assessed increase in cleaved caspase-3/7 after 16 hrs by Caspase-Glo 3/7 assay; assay type: functional, cell-based
Outline: (§5)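 Expanded primary AML blasts at 300 000 cells/ml treated 16 h; caspase-3/7 activity read by Caspase-Glo 3/7 luminescence and EC50 for apoptosis induction determined.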

[19] = as §4; assay type: functional, cell-based; details: Leukemia cell; outline: as §5
[20] = Antiproliferative activity against human derived Acute myeloid leukemic cells assessed as reduction in cell viability incubated for 48 hr by CellTiter-Glo assay; assay type: functional, cell-based; details: Leukemia cell
MV4-11 [21] = experiment: Induction of apoptosis in human MV4-11 cells harboring FLT3-ITD mutant assessed viable cells at […] after 72 hrs by AnnexinV-FITC/Propidium iodide staining based flow cytometric analysis (reference value: 90.5 %); assay type: functional; details: dose 0.15 µM
MV4-11 [22] = experiment: Induction of apoptosis in human MV4-11 cells harboring FLT3-ITD mutant assessed early apoptotic cells at […] after 48 hrs by AnnexinV-FITC/Propidium iodide staining based flow cytometric analysis (reference value: 11.84 %); assay type: functional; details: dose 0.15 µM
MV4-11 [23] = experiment: Induction of cell cycle arrest in human MV4-11 cells harboring FLT3-ITD mutant assessed increase in cell accumulation at G1 phase after 24 hrs by Propidium iodide staining based flow cytometric analysis; assay type: functional; outline: as §3
MV4-11 [24] = experiment: Antitumor activity against human MV4-11 cells harboring FLT-3 ITD mutant xenografted in BALB/c nude mouse assessed as tumor growth inhibition at 50 mg/kg, po administered daily for 21 days relative to control; assay type: functional; details: MV4-11, 504 h, time 21 day, read-out: TGI; outline: as §2
MOLM-13 [25] = experiment: Antitumor activity against human MOLM-13 cells harboring FLT-3 ITD mutant xenografted in BALB/c nude mouse assessed as decrease in metastatic incidence at 150 mg/kg, po bid administered daily for 7 days; assay type: functional; details: time 7 day
MV4-11 [26] = experiment: Induction of apoptosis in human MV4-11 cells harboring FLT3-ITD mutant assessed early apoptotic cells at 0.03 uM after 72 hrs by AnnexinV-FITC/Propidium iodide staining based flow cytometric analysis (reference value: 7.34 %); assay type: functional
MV4-11 [27] = experiment: Induction of apoptosis in human MV4-11 cells harboring FLT3-ITD mutant assessed necrotic cells at 0.03 uM after 48 hrs by AnnexinV-FITC/Propidium iodide staining based flow cytometric analysis (reference value: 0.45 %); assay type: functional

In the case of C1=N/C2=N/c3ccc(OCCN4CCCC4)c(c3)COC/C=C/COCc3cccc(c3)C(=C1)N2 [PACRITINIB], the Activity (MV4-11 [1]) is reported as “Active”, the Activity (MV4-11 [2]) is reported as 68.98% and the IC50 [3] is reported as 1330 nM. The inhibition in vivo at 100 mg/kg (MV4-11 [4]) was 121%, the IC50 [5] was 350 nM and the Activity (RS4-11 [6]) was “Dose-Dependent Effect”. The Activity (MV4-11 [7]) was 5.58%, the IC50 [8] was 250 nM and the IC50 (RS4-11 [9]) was 930 nM. The Activity (MV4-11 [10]) was 58.69%, the Activity (MOLM-13 [11]) was “Dose-Dependent Effect” and the Activity (MV4-11 [12]) was 20.83%. For the same compound, the Activity (MV4-11 [13]) was “Dose-Dependent Effect”, the EC50 (MV4-11 [13]; MV4-11, 16 h) was 960 nM and the Activity (MV4-11 [14]) was 35.61%. The Activity (MV4-11 [15]) was “Dose-Dependent Effect”, the inhibition in vivo at 50 mg/kg (MOLM-13 [16]) was 15% and the Activity (Leukemia cell [17]) was “Active”. For the same compound, the Activity (Leukemia cell [18]) was “Dose-Dependent Effect”, the EC50 [19] was 268 nM and the IC50 [20] was 460 nM. For the same compound, the Activity (MV4-11 [21]) was 20.38%, the Activity (MV4-11 [22]) was 39.9% and the Activity (MV4-11 [23]) was “Dose-Dependent Effect”. The inhibition in vivo at 50 mg/kg (MV4-11 [24]) was 92%, the Activity (MOLM-13 [25]) was 0.33 and the Activity (MV4-11 [26]) was 22.69%. It also gave an Activity (MV4-11 [27]) of 0.94%.
